From ChEMBL document CHEMBL2157917, “Targeting conserved water molecules: design of 4-aryl-5-cyanopyrrolo[2,3-d]pyrimidine Hsp90 inhibitors using fragment-based screening and structure-based optimization” (Bioorg Med Chem, 2012)
pKd, pKi: −log10 of the molar value.

Tests used:
[1] = Binding affinity to HSP90 after 30 mins by ITC assay
Summary of the method: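 Isothermal titration calorimetry at 25 °C with stirring at 1000 rpm. Ligands came from a 20 mM DMSO stock and were run in dialysis buffer with 1% DMSO. Ligand 10 µM in the cell, protein 100–200 µM in the syringe, 8–16 injections at 300 s spacing. One-site fit.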

[2] = biological target: Heat shock protein HSP 90-beta (Homo sapiens, UniProt P08238); assay: Inhibition of fluorescently labeled VER51001 binding to full length human HSP90beta after 30 mins by fluorescence polarization assay
Chain of Heat shock protein HSP 90-beta (P08238 whole entry, the tested form may be a part): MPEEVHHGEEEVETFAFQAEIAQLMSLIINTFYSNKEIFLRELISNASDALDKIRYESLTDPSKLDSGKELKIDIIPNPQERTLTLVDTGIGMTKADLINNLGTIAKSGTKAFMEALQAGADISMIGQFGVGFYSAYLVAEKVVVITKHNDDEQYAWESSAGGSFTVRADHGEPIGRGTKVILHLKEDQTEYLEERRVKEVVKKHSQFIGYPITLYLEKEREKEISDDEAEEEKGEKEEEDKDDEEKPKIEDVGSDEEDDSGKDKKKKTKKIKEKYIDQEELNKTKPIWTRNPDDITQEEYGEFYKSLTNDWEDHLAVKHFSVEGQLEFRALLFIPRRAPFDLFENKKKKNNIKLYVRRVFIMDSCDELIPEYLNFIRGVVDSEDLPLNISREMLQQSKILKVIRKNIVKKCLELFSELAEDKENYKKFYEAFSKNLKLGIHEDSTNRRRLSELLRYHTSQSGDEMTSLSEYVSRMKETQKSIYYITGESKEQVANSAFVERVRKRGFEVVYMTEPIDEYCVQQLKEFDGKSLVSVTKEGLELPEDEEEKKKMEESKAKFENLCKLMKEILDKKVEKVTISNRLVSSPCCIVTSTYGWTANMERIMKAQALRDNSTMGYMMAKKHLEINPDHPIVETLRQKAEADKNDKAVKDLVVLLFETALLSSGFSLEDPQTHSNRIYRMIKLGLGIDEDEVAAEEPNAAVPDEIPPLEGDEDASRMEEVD

[3] = Binding affinity to hexa His-tagged HSP90 (9-236 aminoacids) by SPR assay
Summary of the method: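 NTA chip charged with 0.5 mM Ni2+, then 100 nM His-tagged HSP90 captured to about 1500 RU. Running buffer 10 mM HEPES pH 7.4, 150 mM NaCl, EDTA, 0.05% Tween-20, 1% DMSO. Surface was reloaded for each concentration. Double-referenced sensorgrams were fitted globally to a single-step kinetic model.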

BT-474 = assay: Antiproliferative activity against human BT474 cells after 4 days by SRB method; type: functional; conditions: BT-474, 96 h

Work on `CSc1nc(-c2ccc(C)cc2C)c2c(C#N)c[nH]c2n1` yielded a pKd [1] of 6.81 and a pKi [2] of 6.71.
With `CSc1nc(-c2ccc(F)cc2C)c2c(C#N)c[nH]c2n1` the pKd [3] was 6.37, the pKd [1] was 6.60 and the pKi [2] was 6.45.
`CSc1nc(-c2ccc(C#N)cc2)c2c(C#N)c[nH]c2n1` gave a pKd [3] of 5.91 and a pKi [2] of 6.69.
For `CSc1nc(-c2ccc(C)cc2C)c2c(C#N)n[nH]c2n1`, the pKd [3] was 4.42 and the pKi [2] was 5.28.
`CSc1nc(-c2ccc(C)cc2C)c2c(Br)c[nH]c2n1` showed a pKd [3] of less than 4.70 and a pKi [2] of less than 3.70.
Work on `CSc1nc(-c2ccc(C)cc2C)c2c(C)c[nH]c2n1` yielded a pKd [3] of 4.71 and a pKi [2] of less than 3.70.
Work on `CSc1nc(-c2ccc(C)cc2C)c2c(C(F)(F)F)c[nH]c2n1` yielded a pKd [3] of 4.26 and a pKi [2] of 5.58.
For `CSc1nc(-c2ccc(C)cc2C)c2c(C3CC3)c[nH]c2n1`, the pKd [3] was less than 4.00 and the pKi [2] was less than 4.30.
Compound `CSc1nc(-c2ccc(F)cc2C)c2c(C(N)=O)c[nH]c2n1` has a pKd [3] of less than 4.00 and a pKi [2] of less than 3.70.
Compound `Cc1ccc(-c2ncnc3[nH]cc(C#N)c23)c(C)c1` has a pKd [3] of 5.73, a pKd [1] of 5.79 and a pKi [2] of 5.55.
Work on `COc1nc(-c2ccc(F)cc2C)c2c(C#N)c[nH]c2n1` yielded a pKd [3] of 5.55, a pKd [1] of 6.14 and a pKi [2] of 6.20.
With `CNc1nc(-c2ccc(F)cc2C)c2c(C#N)c[nH]c2n1` the pKd [3] was 5.37, the pKd [1] was 5.43 and the pKi [2] was 5.39.
Compound `CCc1nc(-c2ccc(F)cc2C)c2c(C#N)c[nH]c2n1` has a pKd [3] of 5.65, a pKd [1] of 5.74 and a pKi [2] of 5.76.
In the case of `CSc1nc(-c2cc(OCCN3CCCC3)c(Cl)cc2Cl)c2c(C#N)c[nH]c2n1`, the GI50 (BT-474) was 48 nM and the pKi [2] was 8.40.
Work on `CCN(CC)CCOc1cc(-c2nc(SC)nc3[nH]cc(C#N)c23)c(Cl)cc1Cl` yielded a GI50 (BT-474) of 31 nM and a pKi [2] of 8.70.
Work on `COc1cc(Cl)c(-c2nc(SC)nc3[nH]cc(C#N)c23)cc1OCCN1CC[C@H](F)C1` yielded a GI50 (BT-474) of 31 nM and a pKi [2] of 8.52.
With `COc1cc(Cl)c(-c2nc(SC)nc3[nH]cc(C#N)c23)cc1OCCN1CCC(F)(F)C1` the GI50 (BT-474) was 47 nM and the pKi [2] was 7.92.
For `CCN(CC)CCSc1nc(-c2cc(OC)c(Cl)cc2Cl)c2c(C#N)c[nH]c2n1`, the GI50 (BT-474) was 72 nM and the pKi [2] was greater than 9.00.
In the case of `CCN(CC)CCSc1nc(-c2cc(OC)c(OC)cc2Cl)c2c(C#N)c[nH]c2n1`, the GI50 (BT-474) was 26 nM and the pKi [2] was 8.15.
In the case of `CSc1nc(-c2ccc(F)cc2C)c2nc[nH]c2n1`, the pKd [3] was 5.64, the pKd [1] was 5.56 and the pKi [2] was 4.89.
With `CSc1nc(-c2ccc(C#N)cc2)c2nc[nH]c2n1` the pKd [3] was less than 4.70 and the pKi [2] was 4.61.
`CSc1nc(-c2ccc(C)cc2C)c2cc[nH]c2n1` gave a pKd [3] of less than 4.00 and a pKi [2] of less than 3.70.
For `CSc1nc(-c2ccc(F)cc2C)c2cc[nH]c2n1`, the pKd [3] was less than 4.00 and the pKi [2] was less than 3.70.
`CSc1nc(-c2ccc(Cl)cc2C)c2nc[nH]c2n1` showed a pKd [3] of less than 4.70 and a pKi [2] of 6.18.
